Positions of bridges follow the written chain, without caps; N, C: chain ends. Residues, ends and D or L forms follow the SMILES beside them.
What was measured:
Assay type in all cases: functional
Rattus norvegicus [1] = species: Rattus norvegicus; assay: Compound was tested for antihypertensive activity in DOCA nephrectomized rats.
Outline: (§1)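 Rats were anesthetized with halothane after skin infiltration with 2% lidocaine, and the femoral artery and vein were cannulated. After recovery, arterial pressure was recorded. A saline control period was followed by i.v. infusion in 30-min steps at 0.1, 0.2, 0.5 and 1.0 μg/kg per min (70 μL/kg per min). Hydralazine (100 μg/kg per min) was given for standardization. ED50 is in nmol/kg per min, from six animals.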

Rattus norvegicus [2] = species: Rattus norvegicus; assay: Compound was tested for the Na+ excretion for treated over control animals
Outline: (§2)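 Male Sprague-Dawley rats (300-325 g) under halothane/lidocaine had femoral artery, femoral vein and bladder cannulated. After at least 1 h of recovery in restraint, they received Ringer's (1.2 mL/h), with 10-min urine collections over a 30-min control period. Infusion of 0.5 μg/kg per min for 30 min and a 30-min Ringer's recovery followed. Na+, K+ and Cl- were measured with an electrolyte analyzer, reported as treated minus control μmol/sample. Volume ratio is treated/control over three consecutive 10-min samples, six animals.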

Rattus norvegicus [3] = species: Rattus norvegicus; assay: Compound was tested for antihypertensive activity in 5/6 nephrectomized rats.; outline: as §1
Rattus norvegicus [4] = assay: Compound was tested for diuretic activity and the ratio of urine volume for treated over control animals was reported after infused at a dose of 0.5 ug/kg.; outline: as §2
Rattus norvegicus [5] = species: Rattus norvegicus; assay: Compound was tested for the K+ excretion for treated over control animals; outline: as §2

CC[C@H](C)[C@@H]1NC(=O)[C@H](CCCN=C(N)N)NC(=O)[C@H](CC(=O)O)NC(=O)[C@H]([C@@H](C)CC)NC(=O)[C@H](CCCN=C(N)N)NC(=O)CNC(=O)CNC(=O)[C@H](Cc2ccccc2)NC(=O)[C@@H](NC(=O)[C@H](CO)NC(=O)[C@@H](N)CO)CSSC[C@@H](C(=O)N[C@@H](CC(N)=O)C(=O)N[C@@H](CO)C(=O)N[C@@H](Cc2ccccc2)C(=O)N[C@@H](CCCN=C(N)N)C(=O)N[C@@H](Cc2ccc(O)cc2)C(=O)O)NC(=O)CNC(=O)[C@H](CC(C)C)NC(=O)CNC(=O)[C@H](CO)NC(=O)[C@H](CCC(N)=O)NC(=O)[C@H](C)NC(=O)CNC1=O (H-SSCFGGRIDRIGAQSGLGCNSFRY-OH; disulfide 3-19)
ED50 (Rattus norvegicus [1]): 0.16 nM/min/kg | Electrolyte excretion (Rattus norvegicus [2]): 79.6 uM sample-1 | ED50 (Rattus norvegicus [3]): 0.13 nM/min/kg | Ratio (Rattus norvegicus [4]): 2.7 | Electrolyte excretion (Rattus norvegicus [5]): 23 uM sample-1
